Published values collected from several papers.
Each line is one published result; the experiments were not run side by side.
Target: Serine/threonine-protein kinase 16 (STK16, Homo sapiens, UniProt O75716)

SMILES | read-out | action | technique | tested at | endpoint | result
CS(=O)(=O)N1CCCC(NC(=O)[C@H](CCC2CCCCC2)NC(=O)c2ccc(CNc3ncnc4c3nnn4-c3ccccc3)cc2)C1 (stereo partly shown) | cell-free assay |  | competition with immobilised ligand | 0.1 µM | remaining binding | 100%
CC(C)(O)[C@H]1CC[C@H](Nc2ccc3ncc(-c4cccc(C(F)(F)F)c4)n3n2)CC1 | enzyme activity | inhibitor |  | 1 µM | remaining activity | 78.7%
C#Cc1cccc(Nc2ncnc3cc(OCCOC)c(OCCOC)cc23)c1 | cell-free assay |  |  | 0.5 µM | remaining signal | 98%
O=C(Nc1cnn(-c2csc(C(=O)NC3COC3)c2)c1)Nc1c(F)cccc1Cl | enzyme activity | inhibitor |  | 5 µM | remaining activity | 107%
Oc1cccc(-c2nc(N3CCOCC3)c3oc4ncccc4c3n2)c1 | cell-free assay |  |  | 0.5 µM | remaining signal | 91.7%
CN1CC(Oc2cnc(C#N)cc2-c2ccn3nc(NC(=O)C4CC4)cc3c2)C1 | enzyme activity | inhibitor |  | 1 µM | inhibition | 10%
COc1cc(/C=C/C(=O)CC(=O)/C=C/c2ccc(O)c(OC)c2)ccc1O | enzyme activity | inhibitor |  | 1 µM | activity vs control | 91%
C[C@@H]1CCN(C(=O)CC#N)C[C@@H]1N(C)c1ncnc2[nH]ccc12 | cell-free assay | inhibitor |  | 0.5 µM | remaining signal | 94.7%
Cn1cnc(Br)c1C1=CN(c2ncnc3[nH]cnc23)CCS1 | enzyme activity | inhibitor | radiometric | 50 nM | inhibition | 38.5%
Cn1cc(Cl)c2c(Oc3c(F)cc(Nc4cc(Cl)nc(N)n4)cc3F)ccnc21 | cell-free assay |  | competition with immobilised ligand | 0.1 µM | remaining binding | 100%
O=C1NC(=O)c2cc(Nc3ccc(F)cc3)c(Nc3ccc(F)cc3)cc21 | cell-free assay |  |  | 0.5 µM | remaining signal | 85.8%
Nc1cnc(N2CCc3cc(S(=O)(=O)Nc4c(F)cc(Cl)cc4F)cc(N4CCCC4=O)c32)nc1 | cell-free assay |  | competition with immobilised ligand | 1 µM | remaining binding | 100%
COc1cc(Nc2cnc(C#N)c(O[C@H](C)CN(C)C)n2)ncc1-c1cnn(C)c1 | enzyme activity | inhibitor | radiometric | 1 µM | remaining activity | 91%
CN(C)C(=O)Cn1cc(-c2nc(C3(c4ccc(-c5cnc(N)nc5)cc4)CC3)no2)cn1 | cell-free assay |  | competition with immobilised ligand | 1 µM | remaining binding | 100%
COc1cc(-c2cc(-c3ccc(N4CCNCC4)cc3)cnc2C)cc(OC)c1OC | enzyme activity | inhibitor |  | 0.1 µM | inhibition | 4%
c1ccc(N2CCN(Cc3nc4ccccc4[nH]3)CC2)nc1 | binding |  | competition with immobilised ligand | 1 µM | remaining binding | 87%
Cn1cncc1C1=CN(c2ncnc3[nH]cnc23)CCS1 | enzyme activity | inhibitor | radiometric | 50 nM | inhibition | 22%
CN([C@@H]1CCc2c(CC(=O)O)c3cc(S(C)(=O)=O)ccc3n2C1)S(=O)(=O)c1ccc(F)cc1 | cell-free assay |  | competition with immobilised ligand | 1 µM | remaining binding | 95%
FC(F)(F)Oc1cccc(-c2cnc3ccc(-c4ccncc4)nn23)c1 | enzyme activity | inhibitor | radiometric | 1 µM | activity vs control | 120%
